Measurements reported in ChEMBL document CHEMBL1125881, “Synthesis and hypocholesterolemic activity of 6,7-dihydro-4H-pyrazolo[1,5-a]pyrrolo[3,4-d]pyrimidine-5,8-diones, novel inhibitors of acylCoA:cholesterol O-acyltransferase” (J Med Chem, 1991).

Tests used:
[1] = target: T1, Sterol O-acyltransferase 1 (Rattus norvegicus) (UniProt O70536); assay: The compound was tested for Serum Lipoprotein cholesterol- (VLDL+LDL) (mg/dL) concentrations in Cholesterol-fed rats Treated with ACAT inhibitor; assay type: functional
T1 sequence (whole entry): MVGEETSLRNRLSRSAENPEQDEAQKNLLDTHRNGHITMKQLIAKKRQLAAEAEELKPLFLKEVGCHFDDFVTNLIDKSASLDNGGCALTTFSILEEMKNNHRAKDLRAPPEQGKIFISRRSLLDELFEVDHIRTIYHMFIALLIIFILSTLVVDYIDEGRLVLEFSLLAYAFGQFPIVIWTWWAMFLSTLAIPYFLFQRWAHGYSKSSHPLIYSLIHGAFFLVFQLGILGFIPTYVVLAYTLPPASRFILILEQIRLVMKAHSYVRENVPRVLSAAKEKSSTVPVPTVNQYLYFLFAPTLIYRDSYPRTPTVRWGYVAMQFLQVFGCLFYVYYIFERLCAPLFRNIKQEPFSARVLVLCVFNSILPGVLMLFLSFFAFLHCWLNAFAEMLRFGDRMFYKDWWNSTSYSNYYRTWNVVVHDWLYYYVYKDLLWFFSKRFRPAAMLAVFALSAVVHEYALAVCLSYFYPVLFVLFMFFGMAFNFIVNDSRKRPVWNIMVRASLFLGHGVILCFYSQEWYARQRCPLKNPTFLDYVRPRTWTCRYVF
How it was run: (§1)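 Rats fed 1% cholesterol diet for one week, then for a second week the same diet with inhibitor in feed at 20 mg/kg/day, or the synthetic diet without cholesterol. 5 rats per group. Serum HDL, VLDL/LDL (PEG-8000 precipitation, glycine pH 9) and total cholesterol measured at day 7 and […].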

[2] = target: T1, Sterol O-acyltransferase 1 (Rattus norvegicus); assay: (§2) Serum lipoprotein cholesterol diet containing ACAT inhibitor, after one week; assay type: functional; how it was run: as §1
Rattus norvegicus [3] = species on record: Rattus norvegicus; assay: (§3) The compound was tested for % control of serum cholesterol in cholesterol; assay type: functional
How it was run: (§4)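 Male Sprague-Dawley rats (100–110 g), groups of 10, fed synthetic diet with 1% cholesterol; compound mixed into diet to give the stated daily dose (mg/kg) for 7 days. Serum from jugular bleed under anesthesia; VLDL+LDL separated from HDL by PEG-8000 precipitation in glycine buffer pH 9; values expressed as % of cholesterol-fed control; one-way design, LSD comparison.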

Rattus norvegicus [4] = species on record: Rattus norvegicus; assay: as §3; assay type: functional; how it was run: as §4; remark: listed apart in the source
Rattus norvegicus [5] = assay: The compound was tested for % absorption of cholesterol in Cholesterol-Fed rats dosed at 20 mg/kg of body weight per day.; assay type: functional, organism-based; design: dose 20 mg/kg
How it was run: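 Zilversmit dual-isotope plasma ratio method in rats fed cholesterol diet ± compound in feed at 20 mg/kg/day. After one week, [3H]cholesterol given iv and [14C]cholesterol by oral gavage. Blood sampled on days 4, 7 and 9 after label; % oral cholesterol absorbed averaged over the 3 days per rat; one-way design.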

Rattus norvegicus [6] = species on record: Rattus norvegicus; assay: as §3; assay type: functional; how it was run: as §4; remark: listed apart in the source
[7] = target: T1, Sterol O-acyltransferase 1 (Rattus norvegicus); assay: (§5) Serum lipoprotein cholesterol in Cholesterol-fed rats Treated with ACAT inhibitor, after two weeks; assay type: functional; how it was run: as §1
[8] = target: T1, Sterol O-acyltransferase 1 (Rattus norvegicus); assay: The compound was tested for Serum Lipoprotein cholesterol- (HDL) (mg/dL) concentrations in Cholesterol-fed rats Treated with ACAT inhibitor; assay type: functional; how it was run: as §1
Rattus norvegicus [9] = species on record: Rattus norvegicus; assay: (§6) Percent control of serum cholesterol in cholesterol; assay type: functional; design: concentration or dose not given beside the values; how it was run: as §4
[10] = target: T1, Sterol O-acyltransferase 1 (Rattus norvegicus); assay: Inhibition of Fu5AH Acyl coenzyme A:cholesterol acyltransferase at the concentration of 10 ug/mL
[11] = target: T1, Sterol O-acyltransferase 1 (Rattus norvegicus); assay: (§7) Serum lipoprotein cholesterol diet containing ACAT inhibitor, after two weeks; assay type: functional; how it was run: as §1
Rattus norvegicus [12] = species on record: Rattus norvegicus; assay: (§8) Serum lipoprotein cholesterol fed rats dieted or both weeks, after one week; assay type: functional, organism-based; how it was run: as §1
Rattus norvegicus [13] = species on record: Rattus norvegicus; assay: (§9) Serum lipoprotein cholesterol fed rats dieted or both weeks, after two weeks; assay type: functional, organism-based; how it was run: as §1
[14] = target: T1, Sterol O-acyltransferase 1 (Rattus norvegicus); assay: as §5; assay type: functional; how it was run: as §1; remark: listed apart in the source
[15] = target: T1, Sterol O-acyltransferase 1 (Rattus norvegicus); assay: as §5; assay type: functional; how it was run: as §1; remark: listed apart in the source
[16] = target: T1, Sterol O-acyltransferase 1 (Rattus norvegicus); assay: (§10) Serum lipoprotein cholesterol in Cholesterol-fed rats Treated with ACAT inhibitor, after one week; assay type: functional; how it was run: as §1
Rattus norvegicus [17] = species on record: Rattus norvegicus; assay: as §6; assay type: functional; design: concentration or dose not given beside the values; how it was run: as §4; remark: listed apart in the source
Rattus norvegicus [18] = species on record: Rattus norvegicus; assay: as §3; assay type: functional; how it was run: as §4; remark: listed apart in the source
Rattus norvegicus [19] = species on record: Rattus norvegicus; assay: as §3; assay type: functional; how it was run: as §4; remark: listed apart in the source
[20] = target: T1, Sterol O-acyltransferase 1 (Rattus norvegicus); assay: as §7; assay type: functional; how it was run: as §1; remark: listed apart in the source
[21] = target: T1, Sterol O-acyltransferase 1 (Rattus norvegicus); assay: as §2; assay type: functional; how it was run: as §1; remark: listed apart in the source
[22] = target: T1, Sterol O-acyltransferase 1 (Rattus norvegicus); assay: The compound was tested for Serum Lipoprotein cholesterol- (total) (mg/dL) concentrations in Cholesterol-fed rats Treated with ACAT inhibitor; assay type: functional; how it was run: as §1
Rattus norvegicus [23] = species on record: Rattus norvegicus; assay: as §8; assay type: functional, organism-based; how it was run: as §1; remark: listed apart in the source
Rattus norvegicus [24] = species on record: Rattus norvegicus; assay: as §6; assay type: functional; design: concentration or dose not given beside the values; how it was run: as §4; remark: listed apart in the source
Rattus norvegicus [25] = species on record: Rattus norvegicus; assay: Serum lipoprotein cholesterol fed rats dieted for both weeks, after one week; assay type: functional, organism-based; how it was run: as §1
Rattus norvegicus [26] = species on record: Rattus norvegicus; assay: Serum lipoprotein cholesterol fed rats dieted for both weeks, after two weeks; assay type: functional, organism-based; how it was run: as §1
[27] = target: T1, Sterol O-acyltransferase 1 (Rattus norvegicus); assay: as §10; assay type: functional; how it was run: as §1; remark: listed apart in the source
Rattus norvegicus [28] = species on record: Rattus norvegicus; assay: as §9; assay type: functional, organism-based; how it was run: as §1; remark: listed apart in the source
[29] = target: T2, Sterol O-acyltransferase 1 (Rattus norvegicus, UniProt O70536); assay: In vitro inhibition of Fu5AH acyl coenzyme A:cholesterol acyltransferase.
T2 sequence (O70536 whole entry): T1 sequence (whole entry)

[30] = target: T1, Sterol O-acyltransferase 1 (Rattus norvegicus); assay: as §10; assay type: functional; how it was run: as §1; remark: listed apart in the source
[31] = target: T1, Sterol O-acyltransferase 1 (Rattus norvegicus); assay: as §2; assay type: functional; how it was run: as §1; remark: listed apart in the source
Rattus norvegicus [32] = species on record: Rattus norvegicus; assay: as §3; assay type: functional; how it was run: as §4; remark: listed apart in the source
Rattus norvegicus [33] = species on record: Rattus norvegicus; assay: as §3; assay type: functional; how it was run: as §4; remark: listed apart in the source
Rattus norvegicus [34] = species on record: Rattus norvegicus; assay: as §3; assay type: functional; how it was run: as §4; remark: listed apart in the source

Structure (SMILES): O=C(Cn1c2c(c(=O)n3nc(-c4ccc(Cl)cc4)cc13)CN(C1CCCCC1)C2=O)c1ccccc1
- Serum lipoprotein cholesterol [1]: 41.8
- Serum lipoprotein cholesterol [2]: 119
- Control (Rattus norvegicus [3]): 84%
- Control (Rattus norvegicus [4]): 141%
- Absorption (Rattus norvegicus [5]): 27%
- Control (Rattus norvegicus [6]): 32%
- Serum lipoprotein cholesterol [7]: 56.1
- Serum lipoprotein cholesterol [8]: 76.4
- Control (Rattus norvegicus [9]): 40%
- inhibition [10]: 85%
- Serum lipoprotein cholesterol [11]: 32.6
- Serum lipoprotein cholesterol (Rattus norvegicus [12]): 77.8
- Serum lipoprotein cholesterol (Rattus norvegicus [13]): 91.9
- Serum lipoprotein cholesterol [14]: 50.3
- Serum lipoprotein cholesterol [15]: 106
- Serum lipoprotein cholesterol [16]: 130
- Control (Rattus norvegicus [17]): 134%
- Control (Rattus norvegicus [18]): 81%
- Control (Rattus norvegicus [19]): 37%
- Serum lipoprotein cholesterol [20]: 108
- Serum lipoprotein cholesterol [21]: 184
- Serum lipoprotein cholesterol [22]: 118
- Serum lipoprotein cholesterol (Rattus norvegicus [23]): 68.8
- Control (Rattus norvegicus [24]): 85%
- Serum lipoprotein cholesterol (Rattus norvegicus [25]): 146
- Serum lipoprotein cholesterol (Rattus norvegicus [26]): 144
- Serum lipoprotein cholesterol [27]: 182
- Serum lipoprotein cholesterol (Rattus norvegicus [28]): 52.2
- IC50 [29]: 2.99 µM
- Serum lipoprotein cholesterol [30]: 52.9
- Serum lipoprotein cholesterol [31]: 65.8
- Control (Rattus norvegicus [32]): 130%

Structure (SMILES): CC1CCCC(N2Cc3c(n(CC(=O)c4ccccc4)c4cc(-c5ccccc5)nn4c3=O)C2=O)C1C (stereo not drawn)
- Control (Rattus norvegicus [3]): 83%
- Control (Rattus norvegicus [4]): 109%
- Control (Rattus norvegicus [6]): 62%
- Control (Rattus norvegicus [9]): 59%
- inhibition [10]: 79%
- Control (Rattus norvegicus [17]): 122%
- Control (Rattus norvegicus [18]): 86%
- Control (Rattus norvegicus [19]): 70%
- Control (Rattus norvegicus [24]): 89%
- IC50 [29]: 6.67 µM
- Control (Rattus norvegicus [32]): 105%

Structure (SMILES): C=CCCCCn1c2c(c(=O)n3nc(-c4ccccc4)cc13)CN(C1CCCCC1)C2=O
- inhibition [10]: 93%
- Control (Rattus norvegicus [19]): 79%
- Control (Rattus norvegicus [33]): 95%
- Control (Rattus norvegicus [34]): 114%
- IC50 [29]: 10.2 µM
